Data set [1] is described as follows: Stability in human plasma assessed as percentage intact peptide at 100 uM incubated for 10 mins by LC-HRMS analysis. It is filed as ADME, cell-free. The settings on record: read-out: Stability. Put shortly: (§1)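 Peptides at 100 μM initial concentration in human plasma/PBS (1:2 v/v), incubated at 37 °C for up to 48 h (sampled at 10 min, 30 min, 1, 2, 6, 24, 48 h); intact peptide and fragments analysed by LC-HRMS. Values are means ± SEM from three independent experiments.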

Data set [2] in a line: Stability in human plasma assessed as half life at 100 uM by LC-HRMS analysis. It is filed as ADME, cell-free. In outline:
as §1

A short description of data set [3]: Stability in human plasma assessed as percentage intact peptide at 100 uM incubated for 48 hrs by LC-HRMS analysis. It is filed as ADME, cell-free. The settings on record: read-out: Stability. In outline: as §1
Data set [4] can be described thus: Stability in human plasma assessed as percentage intact peptide at 100 uM incubated for 24 hrs by LC-HRMS analysis. It is filed as ADME, cell-free. The settings on record: read-out: Stability. Put shortly:
as §1

The nature of data set [5]: Stability in human plasma assessed as percentage intact peptide at 100 uM incubated for 1 hr by LC-HRMS analysis. It is filed as ADME, cell-free. The settings on record: read-out: Stability. Put shortly: as §1
A short description of data set [6]: Stability in human plasma assessed as percentage intact peptide at 100 uM incubated for 30 mins by LC-HRMS analysis. It is filed as ADME, cell-free. The settings on record: read-out: Stability. Put shortly:
as §1

Data set [7] is described as follows: Stability in human plasma assessed as percentage intact peptide at 100 uM incubated for 2 hrs by LC-HRMS analysis. It is filed as ADME, cell-free. To be noted: read-out: Stability. In outline: as §1
The target in data set [8] is Neurotensin receptor type 1 (Homo sapiens, UniProt P30989). The experiment in a line: Displacement of [3H]UR-MK300 from human NSTR1 in HT-29 cells incubated for 2 hrs by liquid scintillation counter. It is filed as cell-based. Background: Loss of bound radioactivity is the signal in a displacement assay; it reports binding, not function.
Chain of Neurotensin receptor type 1 (P30989 whole entry): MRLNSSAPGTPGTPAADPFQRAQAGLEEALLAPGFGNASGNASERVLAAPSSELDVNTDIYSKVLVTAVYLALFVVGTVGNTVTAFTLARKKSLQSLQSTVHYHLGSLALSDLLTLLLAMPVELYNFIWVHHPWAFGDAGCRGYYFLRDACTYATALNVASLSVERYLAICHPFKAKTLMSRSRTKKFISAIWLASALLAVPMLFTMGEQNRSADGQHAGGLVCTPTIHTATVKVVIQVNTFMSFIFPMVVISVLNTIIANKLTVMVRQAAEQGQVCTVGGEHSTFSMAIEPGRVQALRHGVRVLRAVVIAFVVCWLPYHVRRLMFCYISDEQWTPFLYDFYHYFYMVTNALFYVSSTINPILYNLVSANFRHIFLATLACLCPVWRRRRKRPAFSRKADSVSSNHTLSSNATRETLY
The nature of data set [9]: Stability in human plasma assessed as percentage intact peptide at 100 uM incubated for 6 hrs by LC-HRMS analysis. It is filed as ADME, cell-free. To be noted: read-out: Stability. Put shortly:
as §1

pKi: −log10 of the molar value.

With `CC[C@H](C)[C@H](NC(=O)[C@H](Cc1ccc(O)cc1)NC(=O)[C@@H]1CCCN1C(=O)[C@H](CCCNC(=N)N)NC(=O)[C@@H](N)CCCNC(=N)N)C(=O)N[C@@H](CC(C)C)C(=O)O`, the remaining at 10 min, 100 µM in data set [1] amounted to 23.1%. For the same molecule, in data set [2], the half-life at 100 µM was less than 5 min. Further, in data set [3], the remaining at 48 h, 100 µM is less than 1%. The remaining at 24 h, 100 µM in data set [4] was less than 1%. The remaining at 1 h, 100 µM in data set [5] is less than 1%.

As for `CC[C@H](C)[C@@H](C(=O)N[C@@H](CC(C)C)C(=O)O)N(C)C(=O)[C@H](Cc1ccc(O)cc1)NC(=O)[C@@H]1CCCN1C(=O)[C@H](CCCNC(=N)N)NC(=O)[C@@H](N)CCCNC(=N)N`, the remaining at 10 min, 100 µM in [1] worked out at 2.6%. Moreover, in [6], the remaining at 0.5 h, 100 µM was less than 1%. In [7], the remaining at 2 h, 100 µM is less than 1%. Besides, the remaining at 1 h, 100 µM in data set [5] was less than 1%.

With `CC[C@H](C)[C@H](NC(=O)[C@H](Cc1ccc(O)cc1)N(C)C(=O)[C@@H]1CCCN1C(=O)[C@H](CCCNC(=N)N)NC(=O)[C@@H](N)CCCNC(=N)N)C(=O)N[C@@H](CC(C)C)C(=O)O`, in data set [1], the remaining at 10 min, 100 µM came out at 22.9%. The remaining at 0.5 h, 100 µM in [6] is less than 1%. Further, the remaining at 2 h, 100 µM in data set [7] was less than 1%. The remaining at 1 h, 100 µM in data set [5] was less than 1%.

On to `CC(C)C[C@H](NC(=O)[C@@H](NC(=O)[C@H](Cc1ccc(O)cc1)NC(=O)[C@@H]1CCCN1C(=O)[C@H](CCCNC(=N)N)NC(=O)[C@@H](N)CCCNC(=N)N)C(C)(C)C)C(=O)O.O=C(O)C(F)(F)F.O=C(O)C(F)(F)F.O=C(O)C(F)(F)F`, for which, in data set [1], the remaining at 10 min, 100 µM came to 10.8%. Further, in data set [2], the half-life at 100 µM was less than 5 min. Moreover, the remaining at 48 h, 100 µM in data set [3] is less than 1%. Also, the remaining at 24 h, 100 µM in data set [4] was less than 1%. Further, the remaining at 1 h, 100 µM in [5] is less than 1%.

Take `CC[C@H](C)[C@H](NC(=O)[C@H](Cc1ccc(O)cc1)NC(=O)[C@@H]1CCCN1C(=O)[C@H](CCCNC(=N)N)NC(=O)[C@@H](N)CCCNC(=N)N)C(=O)N(C)[C@@H](CC(C)C)C(=O)O`: in data set [1], the remaining at 10 min, 100 µM turned out to be 39.9%. The remaining at 0.5 h, 100 µM in data set [6] is less than 1%. In data set [7], the remaining at 2 h, 100 µM is less than 1%. The remaining at 1 h, 100 µM in [5] is less than 1%.

On to `CC[C@H](C)[C@H](NC(=O)[C@H](Cc1ccc(O)cc1)NC(=O)[C@@H]1CCCN1C(=O)[C@H](CCCNC(=N)N)N(C)C(=O)[C@@H](N)CCCNC(=N)N)C(=O)N[C@@H](CC(C)C)C(=O)O`, for which the remaining at 10 min, 100 µM in data set [1] was greater than 99%. In data set [6], the remaining at 0.5 h, 100 µM turned out to be 93.6%. For the same molecule, the remaining at 2 h, 100 µM in data set [7] was 66.4%. The remaining at 1 h, 100 µM in [5] turned out to be 83.7%.

In data set [8], `CC(C)C[C@H](NC(=O)[C@@H](NC(=O)[C@H](Cc1ccc(O)cc1)NC(=O)[C@@H]1CCCN1C(=O)[C@H](CCCNC(=N)N)N(C)C(=O)[C@@H](N)CCCNC(=N)N)C(C)(C)C)C(=O)O.O=C(O)C(F)(F)F.O=C(O)C(F)(F)F.O=C(O)C(F)(F)F` gave a negative-log Ki (pKi) of 8.80. The remaining at 6 h, 100 µM in [9] is greater than 99%. Besides, the half-life at 100 µM in [2] was greater than 2880 min. In [3], the remaining at 48 h, 100 µM was greater than 99%. Moreover, the remaining at 24 h, 100 µM in data set [4] was greater than 99%. Moreover, in data set [5], the remaining at 1 h, 100 µM is greater than 99%.

Consider `CCC(=O)N[C@@H](CCCNC(=N)N)C(=O)N[C@@H](CCCNC(=N)N)C(=O)N1CCC[C@H]1C(=O)N[C@@H](Cc1ccc(O)cc1)C(=O)N[C@H](C(=O)N[C@@H](CC(C)C)C(=O)O)[C@@H](C)CC.O=C(O)C(F)(F)F.O=C(O)C(F)(F)F`, for which the remaining at 10 min, 100 µM in [1] was greater than 99%. In addition, the half-life at 100 µM in data set [2] lay within 60 to 120 min. Moreover, in [6], the remaining at 0.5 h, 100 µM is 84%. In data set [5], the remaining at 1 h, 100 µM was found to be 71.8%.

In the case of `CCC(=O)N[C@@H](CCCNC(=N)N)C(=O)N[C@@H](CCCNC(=N)N)C(=O)N1CCC[C@H]1C(=O)N[C@@H](Cc1ccc(O)cc1)C(=O)N[C@H](C(=O)N[C@@H](CC(C)C)C(=O)O)C(C)(C)C`, the pKi in data set [8] was 7.74. In addition, the remaining at 6 h, 100 µM in data set [9] is greater than 99%. In addition, the remaining at 48 h, 100 µM in data set [3] stood at 92.5%. In data set [4], the remaining at 24 h, 100 µM was greater than 99%. The remaining at 1 h, 100 µM in data set [5] was greater than 99%.

On to `CN[C@@H](CCCNC(=N)N)C(=O)N[C@@H](CCCNC(=N)N)C(=O)N1CCC[C@H]1C(=O)N[C@@H](Cc1ccc(O)cc1)C(=O)N[C@H](C(=O)N[C@@H](CC(C)C)C(=O)O)C(C)(C)C.O=C(O)C(F)(F)F.O=C(O)C(F)(F)F.O=C(O)C(F)(F)F`, for which the negative logarithm of the Ki (pKi) in data set [8] was 9.06. Besides, the remaining at 6 h, 100 µM in data set [9] was greater than 99%. For the same molecule, the half-life at 100 µM in data set [2] was greater than 2880 min. Besides, in data set [3], the remaining at 48 h, 100 µM worked out at 86.8%. In addition, the remaining at 24 h, 100 µM in [4] came to 98.3%. The remaining at 1 h, 100 µM in data set [5] is greater than 99%.

On to `CC[C@H](C)[C@H](NC(=O)[C@H](Cc1ccc(O)cc1)NC(=O)[C@@H]1CCCN1C(=O)[C@H](CCCNC(=N)N)NC(=O)[C@H](CCCNC(=N)N)NC)C(=O)N[C@@H](CC(C)C)C(=O)O.O=C(O)C(F)(F)F.O=C(O)C(F)(F)F.O=C(O)C(F)(F)F`, for which the remaining at 10 min, 100 µM in data set [1] was found to be 92.1%. Besides, the negative logarithm of the Ki (pKi) in data set [8] was 9.65. Further, the half-life at 100 µM in data set [2] is less than 300 min. For the same molecule, the remaining at 0.5 h, 100 µM in data set [6] was found to be 88.2%. Besides, in [7], the remaining at 2 h, 100 µM was 70.8%. In data set [5], the remaining at 1 h, 100 µM worked out at 79.7%.

In general, half-life refers to how long it takes for the measured level to halve. In general, pKi refers to the Ki on a negative log10 scale, so that one unit is a factor of ten. A high value points to a small Ki.
